{
  "source": "ChEMBL document CHEMBL5036319",
  "about": "“Discovery of Novel Benzothiazepinones as Irreversible Covalent Glycogen Synthase Kinase 3β Inhibitors for the Treatment of Acute Promyelocytic Leukemia” (J Med Chem, 2021)",
  "key": {"[1]": {"assay": "Induction in caspase-mediated apoptosis in human NB-4 cells assessed as necrotic cells at 25 uM incubated for 24 hrs in presence of Z-VAD-FMK by Annexin V-FITC/propidium iodide staining based flow cytometry analysis (reference value: 0.167%)", "format": "functional"}, "[2]": {"assay": "Induction in caspase-mediated apoptosis in human NB4-DR1 cells assessed as early apoptosis cells at 50 uM incubated for 24 hrs in presence of Z-VAD-FMK by Annexin V-FITC/propidium iodide staining based flow cytometry analysis (reference value: 0.875%)", "format": "functional"}, "[3]": {"assay": "Induction in caspase-mediated apoptosis in human NB-4 cells assessed as necrotic cells at 100 uM incubated for 24 hrs by Annexin V-FITC/Propidium iodide staining based flow cytometry analysis (reference value: 0.352%)", "format": "functional"}, "NB-4 [4]": {"tested_on": "NB-4", "assay": "Cytotoxicity against human NB-4 cells assessed as reduction in cell viability measured after 24 hrs by CCK-8 assay", "format": "functional, cell-based", "details": "NB-4, 24 h", "how_it_was_run": "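Cells were grown in RPMI-1640 or high-glucose DMEM with 10% FBS at 37 °C, 5% CO2, and seeded at 3 × 10^4 cells/well. Exposure was 24 h across serial concentrations (0−1000 μM in the screen). […] Three independent experiments, mean ± SEM.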"}, "[5]": {"assay": "Induction in caspase-mediated apoptosis in human NB4-DR1 cells assessed as late apoptotic cells at 50 uM incubated for 24 hrs by Annexin V-FITC/propidium iodide staining based flow cytometry analysis (reference value: 1.47%)", "format": "functional"}, "[6]": {"assay": "Induction in caspase-mediated apoptosis in human NB-4 cells assessed as necrotic cells at 12.5 uM incubated for 24 hrs by Annexin V-FITC/Propidium iodide staining based flow cytometry analysis (reference value: 0.352%)", "format": "functional"}, "[7]": {"assay": "Induction in caspase-mediated apoptosis in human NB-4 cells assessed as early apoptotic cells at 50 uM incubated for 24 hrs in presence of Z-VAD-FMK by Annexin V-FITC/propidium iodide staining based flow cytometry analysis (reference value: 1.84%)", "format": "functional"}, "[8]": {"assay": "Induction in caspase-mediated apoptosis in human NB4-DR1 cells assessed as viable cells at 100 uM incubated for 24 hrs in presence of Z-VAD-FMK by Annexin V-FITC/propidium iodide staining based flow cytometry analysis (reference value: 96.4%)", "format": "functional", "details": "read-out: Activity"}, "[9]": {"assay": "Induction in caspase-mediated apoptosis in human NB4-DR1 cells assessed as viable cells at 12.5 uM incubated for 24 hrs by Annexin V-FITC/propidium iodide staining based flow cytometry analysis (reference value: 96.9%)", "format": "functional", "details": "read-out: Activity"}, "NB-4 [10]": {"tested_on": "NB-4", "assay": "Antitumor activity against human NB-4 cells xenografted in BALB/c nude mouse assessed as tumor growth inhibition at 15 mg/kg/day, ip administered for 2 weeks relative to control", "format": "functional", "details": "NB-4, ip, 336 h, read-out: TGI", "how_it_was_run": "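Female Balb/c nude mice, 4 weeks old, received 2 × 10^6 NB4 cells s.c. in the right flank. Once tumours reached about 0.5 cm diameter, mice were randomised to corn-oil vehicle or drug in corn oil (n = 5). Dosing was 15 mg/kg/d i.p. once daily for 2 weeks. Caliper volume (length × width²)/2 was taken every other day, and tumours were excised and weighed at the end.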"}, "[11]": {"assay": "Induction in caspase-mediated apoptosis in human NB-4 cells assessed as viable cells at 50 uM incubated for 24 hrs in presence of Z-VAD-FMK by Annexin V-FITC/propidium iodide staining based flow cytometry analysis (reference value: 96.8%)", "format": "functional", "details": "read-out: Activity"}, "[12]": {"assay": "Induction in caspase-mediated apoptosis in human NB-4 cells assessed as early apoptotic cells at 50 uM incubated for 24 hrs by Annexin V-FITC/propidium iodide staining based flow cytometry analysis (reference value: 2.02%)", "format": "functional"}, "[13]": {"assay": "Induction in caspase-mediated apoptosis in human NB-4 cells assessed as necrotic cells at 12.5 uM incubated for 24 hrs in presence of Z-VAD-FMK by Annexin V-FITC/propidium iodide staining based flow cytometry analysis (reference value: 0.167%)", "format": "functional"}, "[14]": {"assay": "Induction in caspase-mediated apoptosis in human NB4-DR1 cells assessed as late apoptotic cells at 50 uM incubated for 24 hrs in presence of Z-VAD-FMK by Annexin V-FITC/propidium iodide staining based flow cytometry analysis (reference value: 2.54%)", "format": "functional"}, "[15]": {"assay": "Induction in caspase-mediated apoptosis in human NB4-DR1 cells assessed as late apoptotic cells at 25 uM incubated for 24 hrs by Annexin V-FITC/propidium iodide staining based flow cytometry analysis (reference value: 1.47%)", "format": "functional"}, "[16]": {"assay": "Induction in caspase-mediated apoptosis in human NB4-DR1 cells assessed as late apoptotic cells at 25 uM incubated for 24 hrs in presence of Z-VAD-FMK by Annexin V-FITC/propidium iodide staining based flow cytometry analysis (reference value: 2.54%)", "format": "functional"}, "[17]": {"assay": "Induction in caspase-mediated apoptosis in human NB-4 cells assessed as late apoptotic cells at 12.5 uM incubated for 24 hrs in presence of Z-VAD-FMK by Annexin V-FITC/propidium iodide staining based flow cytometry analysis (reference value: 1.15%)", "format": "functional"}, "[18]": {"assay": "Induction in caspase-mediated apoptosis in human NB4-DR1 cells assessed as viable cells at 25 uM incubated for 24 hrs by Annexin V-FITC/propidium iodide staining based flow cytometry analysis (reference value: 96.9%)", "format": "functional", "details": "read-out: Activity"}, "[19]": {"assay": "Induction in caspase-mediated apoptosis in human NB-4 cells assessed as viable cells at 50 uM incubated for 24 hrs by Annexin V-FITC/propidium iodide staining based flow cytometry analysis (reference value: 96.6%)", "format": "functional", "details": "read-out: Activity"}, "[20]": {"assay": "AUCinfinity in ICR mouse at 15 mg/kg, ip administered as single dose measured upto 8 hrs by LC-MS/MS analysis", "format": "ADME, organism-based", "design": "route intraperitoneal, dose 15 mg/kg, time <=8", "details": "in vivo", "how_it_was_run": "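Male ICR mice (30 g) given a single i.p. bolus of 15 mg/kg in corn oil. Blood taken by orbital collection into K3EDTA tubes at 0.08, 0.17, 0.5, 1, 2, 4 and 8 h, three animals per time point, giving a composite profile. Plasma proteins were precipitated with acetonitrile and analysed by LC-MS/MS. Parameters were derived by non-compartmental analysis.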"}, "[21]": {"assay": "Induction in caspase-mediated apoptosis in human NB4-DR1 cells assessed as early apoptosis cells at 12.5 uM incubated for 24 hrs in presence of Z-VAD-FMK by Annexin V-FITC/propidium iodide staining based flow cytometry analysis (reference value: 0.875%)", "format": "functional"}, "[22]": {"assay": "Induction in caspase-mediated apoptosis in human NB-4 cells assessed as viable cells at 100 uM incubated for 24 hrs in presence of Z-VAD-FMK by Annexin V-FITC/propidium iodide staining based flow cytometry analysis (reference value: 96.8%)", "format": "functional", "details": "read-out: Activity"}, "[23]": {"assay": "Induction in caspase-mediated apoptosis in human NB4-DR1 cells assessed as necrotic cells at 50 uM incubated for 24 hrs in presence of Z-VAD-FMK by Annexin V-FITC/propidium iodide staining based flow cytometry analysis (reference value: 0.223%)", "format": "functional"}, "[24]": {"assay": "Induction in caspase-mediated apoptosis in human NB-4 cells assessed as late apoptotic cells at 25 uM incubated for 24 hrs by Annexin V-FITC/propidium iodide staining based flow cytometry analysis (reference value: 1.06%)", "format": "functional"}, "[25]": {"assay": "Induction in caspase-mediated apoptosis in human NB-4 cells assessed as early apoptotic cells at 100 uM incubated for 24 hrs in presence of Z-VAD-FMK by Annexin V-FITC/propidium iodide staining based flow cytometry analysis (reference value: 1.84%)", "format": "functional"}},
  "data": [
    {"smiles": "C=CC(=O)N1C(=O)CC(c2ccc(F)cc2)Sc2ccccc21", "note": "(stereo not given)", "values": [
      {"measurement": "Activity", "setting": "[1]", "result": 1.38, "unit": "%"},
      {"measurement": "Activity", "setting": "[2]", "result": 1.12, "unit": "%"},
      {"measurement": "Activity", "setting": "[3]", "result": 4.39, "unit": "%"},
      {"measurement": "IC50", "setting": "NB-4 [4]", "result": 19.6, "unit": "µM"},
      {"measurement": "Activity", "setting": "[5]", "result": 16.1, "unit": "%"},
      {"measurement": "Activity", "setting": "[6]", "result": 6.13, "unit": "%"},
      {"measurement": "Activity", "setting": "[7]", "result": 8.18, "unit": "%"},
      {"measurement": "viability at 100 µM", "setting": "[8]", "result": 82.2, "unit": "%"},
      {"measurement": "viability at 12.5 µM", "setting": "[9]", "result": 92.2, "unit": "%"},
      {"measurement": "inhibition in vivo at 15 mg/kg/day", "setting": "NB-4 [10]", "result": 76, "unit": "%"},
      {"measurement": "viability at 50 µM", "setting": "[11]", "result": 78.6, "unit": "%"},
      {"measurement": "Activity", "setting": "[12]", "result": 7.23, "unit": "%"},
      {"measurement": "Activity", "setting": "[13]", "result": 1.59, "unit": "%"},
      {"measurement": "Activity", "setting": "[14]", "result": 7.04, "unit": "%"},
      {"measurement": "Activity", "setting": "[15]", "result": 14.8, "unit": "%"},
      {"measurement": "Activity", "setting": "[16]", "result": 5.45, "unit": "%"},
      {"measurement": "Activity", "setting": "[17]", "result": 7.39, "unit": "%"},
      {"measurement": "viability at 25 µM", "setting": "[18]", "result": 81.8, "unit": "%"},
      {"measurement": "viability at 50 µM", "setting": "[19]", "result": 14.2, "unit": "%"},
      {"measurement": "AUC", "setting": "[20]", "result": 10838.33, "unit": "ng·h/mL"},
      {"measurement": "Activity", "setting": "[21]", "result": 0.773, "unit": "%"},
      {"measurement": "viability at 100 µM", "setting": "[22]", "result": 72.2, "unit": "%"},
      {"measurement": "Activity", "setting": "[23]", "result": 0.584, "unit": "%"},
      {"measurement": "Activity", "setting": "[24]", "result": 45.6, "unit": "%"},
      {"measurement": "Activity", "setting": "[25]", "result": 5.35, "unit": "%"}
    ]}
  ]
}
